Experimental findings from ChEMBL document CHEMBL5696442, “Discovery of type II inhibitors of TGFβ-activated kinase 1 (TAK1) and mitogen-activated protein kinase kinase kinase kinase 2 (MAP4K2)” (J Med Chem, 2015) are described below.

In assay [1] the target is T1, Dual specificity mitogen-activated protein kinase kinase 5 (Homo sapiens) (UniProt Q13163).
T1 sequence (whole entry): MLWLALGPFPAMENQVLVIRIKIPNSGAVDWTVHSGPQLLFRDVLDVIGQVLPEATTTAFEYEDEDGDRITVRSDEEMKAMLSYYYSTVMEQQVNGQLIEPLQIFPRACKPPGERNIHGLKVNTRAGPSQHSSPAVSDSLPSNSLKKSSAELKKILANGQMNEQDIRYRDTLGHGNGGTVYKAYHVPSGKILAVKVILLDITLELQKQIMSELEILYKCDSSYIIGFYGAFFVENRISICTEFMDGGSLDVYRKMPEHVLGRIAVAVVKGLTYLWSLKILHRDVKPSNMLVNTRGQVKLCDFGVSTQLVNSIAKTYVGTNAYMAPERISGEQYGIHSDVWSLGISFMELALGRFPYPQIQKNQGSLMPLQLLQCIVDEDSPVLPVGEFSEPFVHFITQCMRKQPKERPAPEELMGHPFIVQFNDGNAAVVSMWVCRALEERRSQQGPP
In words: Inhibition of MEK5 (unknown origin) at 1 uM by Ambit Kinomescan binding assay relative to control; values are per cent of control.

For assay [2], the target named is Activated CDC42 kinase 1 (Homo sapiens) (UniProt Q07912). In words: Inhibition of ACK Lys1 labeling site in human A-375 cells at 0.5 uM by KiNativ Profiling analysis relative to control. It counts as cell-based.
In assay [3] the target is Dual specificity testis-specific protein kinase 1 (Homo sapiens) (UniProt Q15569). In words: Inhibition of TESK1 (unknown origin) at 1 uM by Ambit Kinomescan binding assay relative to control.
Assay [4] has as its target High affinity nerve growth factor receptor (Homo sapiens) (UniProt P04629). In words: Inhibition of TRKA (unknown origin) at 1 uM by Ambit Kinomescan binding assay relative to control.
The target of assay [5] is T2, EKC/KEOPS complex subunit TP53RK (Homo sapiens) (UniProt Q96S44).
T2 sequence (whole entry): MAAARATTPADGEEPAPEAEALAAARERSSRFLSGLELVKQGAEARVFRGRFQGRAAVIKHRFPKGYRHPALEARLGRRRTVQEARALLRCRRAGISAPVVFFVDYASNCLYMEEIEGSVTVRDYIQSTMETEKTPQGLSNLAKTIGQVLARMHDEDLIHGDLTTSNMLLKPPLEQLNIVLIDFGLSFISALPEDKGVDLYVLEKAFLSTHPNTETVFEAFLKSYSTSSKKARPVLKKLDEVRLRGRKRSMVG
In words: Inhibition of PRPK ATP Loop labeling site in human A-375 cells at 0.05 uM by KiNativ Profiling analysis relative to control. It counts as cell-based.

The subject of assay [6] is Receptor-type tyrosine-protein kinase FLT3 (Homo sapiens), P36888 [R834Q]. In words: Inhibition of FLT3 R834Q mutant (unknown origin) at 1 uM by Ambit Kinomescan binding assay relative to control; values are per cent of control.
The target in assay [7] is Ribosomal protein S6 kinase alpha-2 (Homo sapiens) (UniProt Q15349). In words: Inhibition of RSK3 domain1 Lys2 labeling site in human A-375 cells at 5 uM by KiNativ Profiling analysis relative to control. It counts as cell-based. The procedure, abridged:
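Live A375 melanoma cells treated with compound at 5 or 0.5 μM, then lysed. Lysate kinases were labeled with a lysine-reactive ATP or ADP-biotin probe. Inhibition was read as protection of labeling sites from the probe.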

Assay [8] deals with Casein kinase I isoform delta (Homo sapiens) (UniProt P48730). In words: Inhibition of CSNK1D (unknown origin) at 1 uM by Ambit Kinomescan binding assay relative to control. Summed up: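 In vitro ATP-site competition binding assay against a panel of over 420 kinases (KinomeScan), with compound tested at 10 or 1 μM.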
The target of assay [9] is Tyrosine-protein kinase ABL1 (Homo sapiens, UniProt P00519). In words: Inhibition of ABL Lys1 labeling site in human A-375 cells at 0.05 uM by KiNativ Profiling analysis relative to control. It counts as cell-based.
The target in assay [10] is Serine/threonine-protein kinase SIK1 (Homo sapiens) (UniProt P57059). In words: Inhibition of SIK (unknown origin) at 10 uM by Ambit Kinomescan binding assay relative to control; values are per cent of control.
The target in assay [11] is Calcium/calmodulin-dependent protein kinase type II subunit delta (Homo sapiens) (UniProt Q13557). In words: Inhibition of CamK2d K1 labeling site harbouring IPTGQEYAAKIINTK in human Huh-7 cells at 10 uM by KiNativ Profiling analysis relative to control. It counts as cell-based.
Assay [12] addresses Serine/threonine-protein kinase 38 (Homo sapiens) (UniProt Q15208). In words: Inhibition of NDR1 Lys1 labeling site in human Huh-7 cells at 1 uM by KiNativ Profiling analysis relative to control. It counts as cell-based.
Assay [13] deals with Serine/threonine-protein kinase SIK1 (Homo sapiens) (UniProt P57059). In words: Inhibition of SIK Lys2 labeling site in human Huh-7 cell lysate at 1 uM by KiNativ Profiling analysis relative to control. It counts as subcellular.

A word on the inhibition: it is the drop in the measured response relative to a control, in per cent.

Chain of Serine/threonine-protein kinase SIK1 (Homo sapiens) (P57059 whole entry): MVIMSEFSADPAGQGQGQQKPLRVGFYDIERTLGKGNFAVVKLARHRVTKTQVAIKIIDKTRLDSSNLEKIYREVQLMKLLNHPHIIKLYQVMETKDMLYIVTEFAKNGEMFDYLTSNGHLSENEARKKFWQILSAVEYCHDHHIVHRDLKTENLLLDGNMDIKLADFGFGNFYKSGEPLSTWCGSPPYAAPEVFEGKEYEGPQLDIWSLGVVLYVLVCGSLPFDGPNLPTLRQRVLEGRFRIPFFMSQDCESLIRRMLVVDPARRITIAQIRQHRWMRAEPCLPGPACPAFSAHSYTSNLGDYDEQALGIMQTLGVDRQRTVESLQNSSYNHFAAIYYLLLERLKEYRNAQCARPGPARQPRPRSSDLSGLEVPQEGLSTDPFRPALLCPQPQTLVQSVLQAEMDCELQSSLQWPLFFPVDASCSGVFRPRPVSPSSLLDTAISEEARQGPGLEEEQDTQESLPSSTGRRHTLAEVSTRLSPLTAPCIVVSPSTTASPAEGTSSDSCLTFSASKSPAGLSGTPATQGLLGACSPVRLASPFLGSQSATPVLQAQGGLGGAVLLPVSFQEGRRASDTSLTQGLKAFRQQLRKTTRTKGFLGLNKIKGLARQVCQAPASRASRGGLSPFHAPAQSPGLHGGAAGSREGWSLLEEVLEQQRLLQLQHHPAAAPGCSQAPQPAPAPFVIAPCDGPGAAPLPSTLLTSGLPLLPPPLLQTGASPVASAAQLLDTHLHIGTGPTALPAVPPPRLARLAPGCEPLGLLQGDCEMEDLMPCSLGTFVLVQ
Chain of High affinity nerve growth factor receptor (Homo sapiens) (P04629 33-796 limits assumed): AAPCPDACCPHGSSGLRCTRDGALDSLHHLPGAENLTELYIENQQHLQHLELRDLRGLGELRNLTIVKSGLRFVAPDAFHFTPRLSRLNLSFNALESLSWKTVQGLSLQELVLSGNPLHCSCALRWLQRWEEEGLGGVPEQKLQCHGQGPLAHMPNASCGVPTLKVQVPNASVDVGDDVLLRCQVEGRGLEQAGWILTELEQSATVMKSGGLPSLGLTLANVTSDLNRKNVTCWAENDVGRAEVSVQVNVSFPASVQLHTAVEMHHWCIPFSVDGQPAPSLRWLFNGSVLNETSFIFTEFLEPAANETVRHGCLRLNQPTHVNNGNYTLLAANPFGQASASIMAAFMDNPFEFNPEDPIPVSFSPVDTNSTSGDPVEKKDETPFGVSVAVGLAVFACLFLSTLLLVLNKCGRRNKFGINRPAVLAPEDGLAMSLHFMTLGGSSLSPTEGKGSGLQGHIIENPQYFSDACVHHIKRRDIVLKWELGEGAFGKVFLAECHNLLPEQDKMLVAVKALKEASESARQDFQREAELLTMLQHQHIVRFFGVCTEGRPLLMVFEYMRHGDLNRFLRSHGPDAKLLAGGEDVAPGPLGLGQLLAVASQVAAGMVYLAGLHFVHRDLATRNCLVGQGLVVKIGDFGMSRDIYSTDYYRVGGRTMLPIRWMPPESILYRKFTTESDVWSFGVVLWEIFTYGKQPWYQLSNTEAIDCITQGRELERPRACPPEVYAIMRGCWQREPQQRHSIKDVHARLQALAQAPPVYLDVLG
Chain of Dual specificity testis-specific protein kinase 1 (Homo sapiens) (Q15569 whole entry, looked up): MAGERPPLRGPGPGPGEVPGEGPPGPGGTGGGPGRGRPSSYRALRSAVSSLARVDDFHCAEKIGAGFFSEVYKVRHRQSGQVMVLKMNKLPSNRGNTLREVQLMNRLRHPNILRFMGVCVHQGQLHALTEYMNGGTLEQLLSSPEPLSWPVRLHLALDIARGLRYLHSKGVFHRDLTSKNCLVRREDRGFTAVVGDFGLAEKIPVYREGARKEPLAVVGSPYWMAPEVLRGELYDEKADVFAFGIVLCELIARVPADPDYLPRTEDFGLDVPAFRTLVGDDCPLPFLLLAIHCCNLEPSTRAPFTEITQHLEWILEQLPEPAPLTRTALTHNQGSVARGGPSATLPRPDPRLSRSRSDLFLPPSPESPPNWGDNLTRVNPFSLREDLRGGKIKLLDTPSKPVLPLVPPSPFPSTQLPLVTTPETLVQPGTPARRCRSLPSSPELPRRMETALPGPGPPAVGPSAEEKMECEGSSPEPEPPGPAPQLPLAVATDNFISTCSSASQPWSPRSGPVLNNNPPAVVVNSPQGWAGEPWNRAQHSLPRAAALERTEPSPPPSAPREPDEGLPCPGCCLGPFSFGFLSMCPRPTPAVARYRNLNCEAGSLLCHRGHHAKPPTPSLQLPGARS
Chain of Calcium/calmodulin-dependent protein kinase type II subunit delta (Homo sapiens) (Q13557 whole entry): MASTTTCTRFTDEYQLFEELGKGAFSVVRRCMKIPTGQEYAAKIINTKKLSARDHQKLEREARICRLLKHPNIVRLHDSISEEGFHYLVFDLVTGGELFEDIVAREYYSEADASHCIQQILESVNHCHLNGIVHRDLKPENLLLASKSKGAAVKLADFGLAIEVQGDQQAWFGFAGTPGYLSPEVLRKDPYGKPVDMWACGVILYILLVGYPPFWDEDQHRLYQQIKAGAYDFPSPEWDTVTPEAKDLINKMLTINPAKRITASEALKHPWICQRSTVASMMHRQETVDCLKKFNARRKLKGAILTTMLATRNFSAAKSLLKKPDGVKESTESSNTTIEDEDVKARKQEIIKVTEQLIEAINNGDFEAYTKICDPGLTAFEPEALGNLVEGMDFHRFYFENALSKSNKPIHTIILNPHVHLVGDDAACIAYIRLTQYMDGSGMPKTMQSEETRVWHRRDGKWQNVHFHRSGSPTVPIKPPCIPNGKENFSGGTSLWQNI
Chain of Tyrosine-protein kinase ABL1 (P00519 whole entry): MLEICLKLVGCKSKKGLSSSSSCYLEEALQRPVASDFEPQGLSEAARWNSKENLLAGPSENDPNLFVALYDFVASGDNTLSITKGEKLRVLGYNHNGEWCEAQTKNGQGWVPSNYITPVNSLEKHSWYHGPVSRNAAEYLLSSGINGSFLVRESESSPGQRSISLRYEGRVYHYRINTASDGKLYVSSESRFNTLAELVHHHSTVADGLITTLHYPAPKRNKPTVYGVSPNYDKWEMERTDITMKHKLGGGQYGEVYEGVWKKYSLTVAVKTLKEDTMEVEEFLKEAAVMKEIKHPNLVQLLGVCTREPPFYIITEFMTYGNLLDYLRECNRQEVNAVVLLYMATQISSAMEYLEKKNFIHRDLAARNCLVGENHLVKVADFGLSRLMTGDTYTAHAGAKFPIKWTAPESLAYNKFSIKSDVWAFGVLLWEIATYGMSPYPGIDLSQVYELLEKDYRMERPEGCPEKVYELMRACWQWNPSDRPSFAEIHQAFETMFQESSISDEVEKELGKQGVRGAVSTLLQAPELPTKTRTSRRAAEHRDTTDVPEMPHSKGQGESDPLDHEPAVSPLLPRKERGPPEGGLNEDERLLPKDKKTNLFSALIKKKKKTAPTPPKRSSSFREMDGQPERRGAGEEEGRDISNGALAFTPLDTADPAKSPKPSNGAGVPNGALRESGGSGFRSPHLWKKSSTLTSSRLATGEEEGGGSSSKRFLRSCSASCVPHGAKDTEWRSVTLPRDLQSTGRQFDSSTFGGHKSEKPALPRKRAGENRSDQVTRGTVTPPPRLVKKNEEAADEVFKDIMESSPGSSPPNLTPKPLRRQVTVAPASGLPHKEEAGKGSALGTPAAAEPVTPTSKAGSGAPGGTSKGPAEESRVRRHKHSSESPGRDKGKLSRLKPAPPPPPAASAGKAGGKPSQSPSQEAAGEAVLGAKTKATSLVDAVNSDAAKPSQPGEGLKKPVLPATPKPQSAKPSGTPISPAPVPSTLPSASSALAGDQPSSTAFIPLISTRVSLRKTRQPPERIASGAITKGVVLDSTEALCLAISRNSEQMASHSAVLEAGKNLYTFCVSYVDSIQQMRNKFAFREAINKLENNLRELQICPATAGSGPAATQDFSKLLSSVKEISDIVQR
Chain of Casein kinase I isoform delta (Homo sapiens) (P48730 whole entry, looked up, canonical isoform): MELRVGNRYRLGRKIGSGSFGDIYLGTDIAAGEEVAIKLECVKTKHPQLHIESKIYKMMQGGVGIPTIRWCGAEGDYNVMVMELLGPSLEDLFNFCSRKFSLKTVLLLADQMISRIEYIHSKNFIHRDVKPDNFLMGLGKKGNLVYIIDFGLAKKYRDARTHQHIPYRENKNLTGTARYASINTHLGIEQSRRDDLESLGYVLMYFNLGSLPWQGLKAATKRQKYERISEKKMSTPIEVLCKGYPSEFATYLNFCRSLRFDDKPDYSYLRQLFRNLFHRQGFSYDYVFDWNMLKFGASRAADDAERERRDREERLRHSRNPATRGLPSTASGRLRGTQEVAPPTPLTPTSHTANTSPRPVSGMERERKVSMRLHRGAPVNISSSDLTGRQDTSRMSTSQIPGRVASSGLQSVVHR
Chain of Ribosomal protein S6 kinase alpha-2 (Homo sapiens) (Q15349 whole entry, the tested form may be a part): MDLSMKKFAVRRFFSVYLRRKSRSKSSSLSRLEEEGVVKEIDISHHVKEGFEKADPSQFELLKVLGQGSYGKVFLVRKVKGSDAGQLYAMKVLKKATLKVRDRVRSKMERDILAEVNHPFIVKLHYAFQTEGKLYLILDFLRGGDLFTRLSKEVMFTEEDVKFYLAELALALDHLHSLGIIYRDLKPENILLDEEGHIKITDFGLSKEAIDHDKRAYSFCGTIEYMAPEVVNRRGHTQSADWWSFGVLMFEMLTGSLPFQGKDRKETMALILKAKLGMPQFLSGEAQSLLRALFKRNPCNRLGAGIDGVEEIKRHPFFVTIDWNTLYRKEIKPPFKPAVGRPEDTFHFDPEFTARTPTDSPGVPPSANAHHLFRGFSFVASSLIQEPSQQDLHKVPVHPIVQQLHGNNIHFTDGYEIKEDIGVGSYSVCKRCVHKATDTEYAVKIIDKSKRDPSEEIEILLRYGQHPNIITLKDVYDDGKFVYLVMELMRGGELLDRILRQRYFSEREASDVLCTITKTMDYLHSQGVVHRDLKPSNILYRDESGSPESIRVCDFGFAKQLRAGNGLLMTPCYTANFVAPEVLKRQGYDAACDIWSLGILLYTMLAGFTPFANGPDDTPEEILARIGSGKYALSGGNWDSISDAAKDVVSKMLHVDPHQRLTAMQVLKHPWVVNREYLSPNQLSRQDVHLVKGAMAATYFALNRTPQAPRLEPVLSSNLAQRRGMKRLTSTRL

For `CCN1CCN(Cc2ccc(NC(=O)c3ccc(C)c(/C=C/c4cnc5[nH]ccc5c4OC)c3)cc2C(F)(F)F)CC1`, the residual activity in assay [1] stood at 1.4%; in assay [6] it was 7.4%. Further, the inhibition in [2] is 35.2%; in [3] it was 100%; in [4], 54%; in assay [5], -1.5%; in [7], 16.5%; in assay [8] it was 84%.

Regarding `CCN1CCN(Cc2ccc(NC(=O)c3ccc(C)c(Oc4ccnc5[nH]ccc45)c3)cc2C(F)(F)F)CC1`, the inhibition in assay [9] was 84.8%; in assay [11], -7.6%. Also, in assay [10], the residual activity was 5.3%.

For `CNc1cc(Oc2cc(C(=O)Nc3cc(N4CCN(C)CC4)cc(C(F)(F)F)c3)ccc2C)ncn1`, the inhibition in [12] is 16.4%; in assay [13] it was -1.3%.
